PAFAH1B2 inh: PAFAH1B2 enzyme inhibitors, primary screen, biochemical, fluorescence polarization, human. Platelet-activating factor acetylhydrolase IB subunit alpha2 (Homo sapiens), P68402. recombinant PAFAH1B2, FP-rhodamine activity probe. inhibition, % at 3.39 µM. 1.2% of 340,000 active. AID 492953, 2010;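 active = inhibition above the mean of all tested compounds plus 3 SD, cut at about 24% in these data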
Target sequence (P68402 whole entry, looked up): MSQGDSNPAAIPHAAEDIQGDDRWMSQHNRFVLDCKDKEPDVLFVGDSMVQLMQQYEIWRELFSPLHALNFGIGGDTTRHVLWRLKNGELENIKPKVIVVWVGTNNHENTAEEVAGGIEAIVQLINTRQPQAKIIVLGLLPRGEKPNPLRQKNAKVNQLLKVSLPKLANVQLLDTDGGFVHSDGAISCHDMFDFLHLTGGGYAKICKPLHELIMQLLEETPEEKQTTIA
PAFAH2 inh: PAFAH2 enzyme inhibitors, primary screen, biochemical, fluorescence polarization, human; Platelet-activating factor acetylhydrolase 2, cytoplasmic (Homo sapiens), Q99487; recombinant PAFAH2, FP-rhodamine activity probe; inhibition, % at 3.39 µM; 0.99% of 340,000 active;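 active = inhibition above the mean over all tested compounds plus 3 SD, cut at about 30% in these data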;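 also: inhibitors block probe labeling of enzyme so polarization drops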
pPAFAH inh: pPAFAH enzyme inhibitors, primary screen, biochemical, fluorescence polarization, human. Platelet-activating factor acetylhydrolase (Homo sapiens), Q13093. recombinant pPAFAH, FP-rhodamine probe fluorescence polarization. inhibition, % at 3.39 µM. 1.5% of 330,000 active. AID 463082, 2010;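 active = inhibition above the mean inhibition across the screen plus 3 SD, cut at about 25% in these data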;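 also: inhibitors block binding of the rhodamine activity-based probe so polarization drops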
Target sequence (Q13093 whole entry, looked up): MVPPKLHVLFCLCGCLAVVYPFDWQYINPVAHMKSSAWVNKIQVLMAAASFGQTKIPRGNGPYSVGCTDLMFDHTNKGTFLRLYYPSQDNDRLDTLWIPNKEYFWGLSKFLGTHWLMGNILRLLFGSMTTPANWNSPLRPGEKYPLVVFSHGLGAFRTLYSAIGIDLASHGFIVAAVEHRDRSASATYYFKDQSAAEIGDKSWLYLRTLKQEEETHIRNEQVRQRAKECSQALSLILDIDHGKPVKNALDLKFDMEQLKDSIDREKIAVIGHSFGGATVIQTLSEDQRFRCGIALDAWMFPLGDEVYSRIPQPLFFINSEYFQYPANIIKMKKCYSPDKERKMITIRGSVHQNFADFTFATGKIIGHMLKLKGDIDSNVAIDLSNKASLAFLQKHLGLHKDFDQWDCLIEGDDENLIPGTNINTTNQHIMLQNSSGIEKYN
PAFAH1B3 inh: PAFAH1B3 enzyme inhibitors, primary screen, biochemical, fluorescence polarization, human; Platelet-activating factor acetylhydrolase IB subunit alpha1 (Homo sapiens), Q15102; recombinant PAFAH1B3, FP-rhodamine probe; inhibition, % at 3.39 µM; 0.28% of 340,000 active; AID 492972, 2010;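 active = inhibition above the screen-wide average of all tested compounds plus 3 SD, cut at about 25% in these data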
Apaf-1 inh: inhibitors of human Apaf-1 apoptosome, primary screen, biochemical, DEVD-Rh110 fluorescence, uHTS. AID 489030, 2010. reconstituted apoptosome caspase-3 activity. 0.71% of 330,000 active. inhibition, % at 20 µM. Apoptotic protease-activating factor 1 (Homo sapiens), O14727; active = inhibition of at least 40% at 20 µM
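Material: reconstituted apoptosome with Apaf-1, cytochrome c, caspase-9, procaspase-3, dATP / Buffer or medium: pH 7.5 Hepes buffer with CHAPS, BSA, DTT / Also added: cytochrome c with DEVD-Rh110 / Schedule: compound with Apaf-1, dATP, procaspase-3 30 min, then 50 min reaction, room temperature / Technique: rhodamine 110 fluorescence at Ex 480/Em 540 nm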
Apaf-1 inh conf2: Apaf-1 inhibitors, single-dose retest, confirmation, biochemical, fluorescence, DEVD-Rh110, 20 µM | shares compounds with Apaf-1 inh | reconstituted apoptosome, caspase-3 DEVD-Rh110 fluorescence | inhibition, % at 20 µM | 25% of 1,800 active | AID 504614, 2011;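 active = mean inhibition of at least 40% at 20 µM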
Rh110 quench: Rh110 fluorescence interference by putative Apaf-1 inhibitors, confirmation, artefact control for Apaf-1 inhibitor project, biochemical, 20 µM; quenched caspase reaction; shares compounds with Apaf-1 inh; AID 504615, 2011; 1,800 tested, under 10 active; activation (fluorescence interference), % at 20 µM;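 active = signal rise of 40% or more at 20 µM, treated as a fluorescence artifact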
Fluor interf inh: fluorescence interference of Apaf-1 inhibitor hits, dose response, artefact control for Apaf-1 inhibitor project. 460 tested, under 10 active. AID 588538, 2011. shares compounds with Apaf-1 inh. IC50, µM. fluorescence interference counterscreen, Apaf-1 assay format; call rule not given here
Numbers stand for hits; . = inactive; / = no result given. A selection: hits, their analogues and other compounds. The true share with any hit is near 3.1%.

SMILES | PAFAH1B2 inh | PAFAH2 inh | pPAFAH inh | PAFAH1B3 inh | Apaf-1 inh | Apaf-1 inh conf2 | Rh110 quench | others
CCOc1cccc2sc(N(CCCN(C)C)C(=O)c3ccc(S(=O)(=O)N4CCc5ccccc5C4)cc3)nc12 | . | . | . | . | 62 | . | .
CC(C)C[C@@H]1CN=C(N)N1C[C@@H]1CCCN1C[C@@H](C(C)C)N1C[C@@H](Cc2ccccc2)N(CCc2ccc(Cl)c(Cl)c2)C1=N | . | . | . | . | 63 | . | .
Cc1[nH]n(-c2ccc([N+](=O)[O-])cc2)c(=O)c1/C=N/N1CCOCC1 | . | . | . | . | 44 | . | .
O=C(CN1C(=O)NC2(CCCc3ccccc32)C1=O)c1ccc(F)c(F)c1 (stereo not drawn) | . | . | . | . | . | / | /
O=C(CCS(=O)(=O)c1ccc(Br)cc1)NC1CCCCCC1 | . | . | . | . | . | / | /
CCN(CC)c1ccc(NC(=O)COC(=O)c2cccs2)cc1 | . | . | . | . | . | / | /
CC(C)C[C@@H]1CN=C(N)N1C[C@@H]1CCCN1C[C@H](C)N1C[C@@H](Cc2ccccc2)N(CCCC2CCCC2)C1=N | . | . | . | . | 55 | . | .
COc1ccc(C2=NN(c3ccccc3)C(=O)/C2=C\c2ccc(O)c(OC)c2)cc1 | . | . | . | . | 90 | . | .
CCOCCCNC1=C(Cl)C(=O)c2ccccc2C1=O | . | . | . | . | 48 | . | .
CC(C)=C(NC(=O)c1ccccc1)C(=O)Nc1cccc(C)c1 | . | . | . | . | . | / | /
O=C(NCC(c1ccco1)N1CCCC1)c1cccc(S(=O)(=O)Nc2ccc(Br)cc2)c1 (stereo not drawn) | . | . | 28 | . | 59 | 42 | . | Fluor interf inh=.
O=C(NC12CC3CC(CC(C3)C1)C2)c1cccnc1 | . | . | . | . | . | / | /
Oc1ccc(NCc2cccc(OCc3ccccc3)c2)cc1 | . | . | . | . | 91 | . | .
CCOC(=O)c1cccc(NC(=O)COc2nsnc2N2CCOCC2)c1 | . | . | . | . | . | / | /
Cc1cccc(Nc2nc(-c3ccc(F)c(C)c3)cs2)n1 | . | . | . | . | . | / | /
Cc1ccc(OCC(=O)N(Cc2nnc(-c3ccccc3Cl)o2)C2CC2)cc1C | . | . | . | . | 56 | 49 | . | Fluor interf inh=.
O=C(CN1C(=O)c2ccccc2S1(=O)=O)Nc1ncc(Cl)cc1Cl | . | . | . | . | . | / | /
O/N=C(/CCc1ccccc1)c1ccc2c(c1)OCCO2 | . | . | . | . | . | / | /
O=C1CCCC2=C1C1(O)C(=O)c3ccccc3C1(O)O2 (stereo not drawn) | . | . | . | . | 92 | 72 | . | Fluor interf inh=.
Cc1[nH][nH]c(=O)c1C(c1c(C)[nH][nH]c1=O)c1cn(Cc2cccc3ccccc23)c2ccccc12 | . | . | . | . | 95 | 51 | . | Fluor interf inh=.
CCCCNc1c(-c2ccc(SC3CCCCC3)cc2)nc2cnccn12 | . | . | . | . | 42 | . | .
COc1cc2c(cc1OC)C1=C(C#N)CCC(=O)N1CC2 | . | . | . | . | 50 | . | .
COc1ccc(C2=CC3=C(Br)C(=O)C(C)(O)C(=O)C3=CO2)cc1 (stereo not drawn) | . | . | . | . | . | / | /
CN1CCC[C@@H]1CCNC(=O)c1c(-c2ccc3c(c2)OCO3)noc1-c1ccsc1 | . | . | . | . | 40 | . | .
O=C(CCc1c[nH]c2ccccc12)NC(Cc1ccccc1)C(=O)O (stereo not drawn) | . | . | . | . | . | / | /
SMILES | PAFAH1B2 inh | PAFAH2 inh | pPAFAH inh | PAFAH1B3 inh | Apaf-1 inh | Apaf-1 inh conf2 | Rh110 quench | others
CN(C)CCNC(=O)/C(=C/c1ccc(-c2cccc([N+](=O)[O-])c2)o1)NC(=O)c1ccccc1 | . | . | . | . | . | / | /
CCOC(=O)CNc1ccc2c(c1)OCO2 | . | . | . | . | 40 | . | .
CCN1CCN(CCCNC(=O)c2ccc(CS(=O)c3ccc(Br)cc3)o2)CC1 (stereo not drawn) | . | . | . | . | . | / | /
O=c1cc(-c2cccc([N+](=O)[O-])c2)[nH][nH]1 | . | . | . | . | 68 | . | .
C/C(=N\NC(=O)CNc1cccc2ccccc12)c1ccccc1 | . | . | . | . | 83 | . | .
O=S(=O)(c1cccc(Br)c1)N1CCN(CCc2ccccc2)CC1 | . | . | . | . | . | / | /
COc1ccc(-c2oc3ccc(-c4ccc5c(c4)OCO5)cc3c2C#CC2(O)CCCCC2)cc1 | . | . | . | . | . | / | /
CCOc1ccc(S(=O)(=O)N2CCCC(C(=O)Nc3cc(C)cc(C)c3)C2)cc1 (stereo not drawn) | . | . | . | . | . | / | /
COc1cc(/C=C2/C(=O)N(c3cccc(Br)c3)N=C2C)cc(OC)c1O | . | . | . | . | 82 | . | .
Cc1ccc(N2CCN(S(=O)(=O)c3c(C)nc4scc(C)n4c3=O)CC2)c(C)c1 | . | . | . | . | . | / | /
Cc1ccc(NC(=O)O/N=C/c2ccc(F)cc2)cc1 | . | . | . | . | . | / | /
COc1ccccc1N1CCN(C(=O)c2ccc3nc(-c4ccco4)c(-c4ccco4)nc3c2)CC1 | . | . | . | . | . | / | /
CCC(C)Sc1ccc(-c2nc3cnccn3c2NC2CCCCC2)cc1 (stereo not drawn) | . | . | . | . | 45 | . | .
CC[C@@H](C)[C@@H]1CN([C@@H](CN2CCC[C@H]2CN2C(N)=NC[C@H]2C(C)C)C(C)C)C(=N)N1CCCC1CCCC1 | . | . | . | . | 40 | . | .
O=C1C=C(N2CCOCC2)c2ccccc2C1=O | . | 47 | . | 77 | 98 | 100 | . | Fluor interf inh=.
CCN1CCCC1CNC(=O)c1cc2c(-c3ccc(Cl)cc3)nn(C)c2s1 (stereo not drawn) | . | . | . | . | 49 | . | .
N#CC1(c2ccccc2)CCCN1C(=O)c1ccc(Br)o1 (stereo not drawn) | . | . | . | . | . | / | /
O=C(NCCN1CCOCC1)C(=O)NCC1OCCN1S(=O)(=O)c1cc(F)ccc1F (stereo not drawn) | . | . | . | . | . | / | /
CCCn1c(=O)c(C(=O)OCC)c(O)c2cc(Br)ccc21 | . | . | . | . | . | / | /
